In ChEMBL document CHEMBL1154902, “Potent inhibitor scaffold against Trypanosoma cruzi trans-sialidase” (Bioorg Med Chem, 2010) one finds IC50, Ki and Ratio IC50 data, which are given here for 23 molecules.

Usually pIC50 stands for −log10 of the IC50, conventionally taken in molar units. By pKi is commonly meant the negative decadic logarithm of the Ki, by convention in mol/L. A low value points to a large Ki.

pIC50, pKi: −log10 of the molar value.

For one test, the target named is Sialidase-2 (Homo sapiens, UniProt Q9Y3R4). The experiment in a line: Inhibition of human Neu2 assessed as MuNANA substrate hydrolysis in presence of 0.1% Triton X-100 by discontinuous fluorimetric assay. The method, boiled down: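 Recombinant human Neu2 expressed from pET15b in E. coli BL21(DE3) and purified on DEAE and His-Trap columns. Reactions were quenched with 0.2 M Na2CO3 (pH 10), and released 4-methylumbelliferone was read at ex 355/em 460 nm. Runs were in duplicate or triplicate, corrected for compound fluorescence interference.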
Chain of Sialidase-2 (Q9Y3R4 whole entry): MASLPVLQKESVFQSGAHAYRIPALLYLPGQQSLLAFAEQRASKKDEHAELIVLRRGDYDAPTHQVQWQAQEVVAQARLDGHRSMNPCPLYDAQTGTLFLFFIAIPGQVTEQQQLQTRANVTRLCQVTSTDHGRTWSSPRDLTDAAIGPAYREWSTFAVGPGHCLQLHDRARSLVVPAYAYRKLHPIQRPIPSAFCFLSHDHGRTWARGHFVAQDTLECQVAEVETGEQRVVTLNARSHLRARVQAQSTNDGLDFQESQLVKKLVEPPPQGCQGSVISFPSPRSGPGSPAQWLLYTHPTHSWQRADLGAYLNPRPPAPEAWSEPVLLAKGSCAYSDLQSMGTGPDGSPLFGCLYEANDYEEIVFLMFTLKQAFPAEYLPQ

Test [1] is described as follows: Noncompetitive inhibition of Trypanosoma cruzi trans-sialidase containing catalytic domain (N58F, R200K) and lectin-like domain (S495 K, V496G, E520K, D593G, I597D, H599R) mutation expressed in Escherichia coli JM109 by discontinuous fluorimetric assay using Lineweaver-Burke plot. The method, boiled down: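 Same MuNANA hydrolysis assay with purified recombinant TcTS at 25 °C in Tris-HCl pH 7.5. MuNANA was varied over 25–200 µM against several inhibitor concentrations, in triplicate. The inhibition mode was assigned by best fit, and Ki for noncompetitive inhibition was taken from the Lineweaver–Burk double-reciprocal plot.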

Test [2] can be described thus: Inhibition of Trypanosoma cruzi trans-sialidase containing catalytic domain (N58F, R200K) and lectin-like domain (S495 K, V496G, E520K, D593G, I597D, H599R) mutation expressed in Escherichia coli JM109 assessed as MuNANA substrate hydrolysis in presence of 0.1% Triton X-100 by discontinuous fluorimetric assay. The method, boiled down: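 Recombinant TcTS lacking the C-terminal SAPA repeat, His-tagged (pTrcHisA) and purified by cation exchange, Ni affinity and gel filtration. Conditions: 8 ng/ml enzyme, 50 µM MuNANA, 50 mM Tris-HCl pH 7.5, 0.1% Triton X-100, 10% DMSO, 25 °C for 30 min. Stopped with 0.2 M Na2CO3 pH 10. Released Mu read at ex 355/em 460 nm in two or three replicates, corrected for compound fluorescence interference.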

Test [3] can be described thus: Selectivity for Trypanosoma cruzi trans-sialidase mutant over human Neu2.
Another test relates to Trypanosoma cruzi. Description: Antiparasitic effect against Trypanosoma cruzi assessed as induction of parasite lysis. Format: functional, organism-based.

With `O=C(O)c1cc(O)c2c(c1)C(=O)c1cc(O)c(Cl)c(O)c1C2=O`, the figures for the negative-log IC50 (pIC50) (on Sialidase-2; in test [2]) were less than 4.00 and 6.24, respectively. This molecule showed a pKi in test [1] of 6.05. Further, the Ratio IC50 in test [3] is more than 170.
Consider `O=c1cc(-c2ccccc2O)oc2cc(O)cc(O)c12`, for which the negative logarithm of the IC50 (pIC50) on Sialidase-2 was 4.15; in test [2] it was 3.44. Besides, the Ratio IC50 in test [3] was found to be 0.2.
The like results for `O=c1cc(-c2ccc(O)cc2)oc2cc(O)ccc12` were, in that order, 3.33, less than 3.00 and less than 0.5.
The like results for `O=C(O)c1ccc2c(c1)C(=O)c1ccccc1C2=O` were, in that order, 3.10, 3.37 and 1.9.
As for `O=c1cc(-c2ccc(O)cc2)oc2cccc(O)c12`, the pIC50 (at Sialidase-2; in test [2]) was less than 3.00 throughout.
`O=c1cc(-c2ccccc2)oc2cccc(O)c12` [5-HYDROXYFLAVONE]: the negative logarithm of the IC50 (pIC50) (on Sialidase-2; in test [2]) was less than 3.00 throughout.
Consider `Oc1cc(O)c2c(c1)O[C@@H](c1ccc(O)c(O)c1)[C@H](O)C2` [(-)-CATECHIN], for which the pIC50 (at Sialidase-2; in test [2]) was less than 3.00 in each case.
For `COc1ccc(-c2cc(=O)c3c(O)cc(O)cc3o2)cc1` [ACACETIN], the pIC50 (at Sialidase-2; in test [2]) was less than 3.00 in each case.
`O=c1cc(-c2ccc(O)cc2)oc2cc(O)cc(O)c12` [APIGENIN]: the pIC50 on Sialidase-2 was 3.24; in test [2], 4.11; in the test on Trypanosoma cruzi, 3.17. The same molecule showed a pKi in test [1] of 4.22. In addition, the Ratio IC50 in test [3] turned out to be 7.3.
With `O=c1cc(-c2ccccc2)oc2cc(O)c(O)c(O)c12` [BAICALEIN], the figures for the pIC50 (on Sialidase-2; in test [2]) were 3.89 and 4.00, respectively. In test [3], the Ratio IC50 was 1.3.
The matching figures for `O=c1cc(-c2ccccc2)oc2cc(O)cc(O)c12` [CHRYSIN]: 3.05, 3.47 and 2.6.
The matching figures for `O=C1c2cccc(O)c2C(=O)c2c(O)cccc21` [DANTHRON]: less than 3.00, 3.15 and more than 1.4.
The matching figures for `Cc1cc(O)c2c(c1)C(=O)c1cc(O)cc(O)c1C2=O` [EMODIN]: 3.12, 3.96 and 6.9.
For `O=c1c(-c2ccc(O)cc2)coc2cc(O)cc(O)c12` [GENISTEIN], the results for the pIC50 (on Sialidase-2; in test [2]) were 3.42 and 3.64, respectively. In addition, the Ratio IC50 in test [3] is 1.7.
Consider `COc1cc(O)c2c(=O)cc(-c3ccc(O)cc3)oc2c1` [GENKWANIN], for which the negative-log IC50 (pIC50) at Sialidase-2 is less than 3.00; in test [2], 3.85.
Regarding `O=c1c(O)c(-c2ccc(O)cc2)oc2cc(O)cc(O)c12` [KAEMPFEROL], the negative-log IC50 (pIC50) is 3.64 on Sialidase-2 and 3.96 in test [2]. The Ratio IC50 in test [3] came out at 2.1.
The matching figures for `O=c1cc(-c2ccc(O)c(O)c2)oc2cc(O)cc(O)c12` [LUTEOLIN]: 3.89, 4.66 and 5.9.
The like results for `O=c1c(O)c(-c2cc(O)c(O)c(O)c2)oc2cc(O)cc(O)c12` [MYRICETIN] were, in that order, 3.82, 4.77 and 8.8.
The matching figures for `O=c1c(O)c(-c2ccc(O)c(O)c2)oc2cc(O)cc(O)c12` [QUERCETIN]: 3.80, 4.24 and 2.8.
In the case of `O=C(O)c1cc(O)c2c(c1)C(=O)c1cccc(O)c1C2=O` [RHEIN], the negative logarithm of the IC50 (pIC50) is 3.89 at Sialidase-2 and 4.85 in test [2]. In addition, the Ratio IC50 in test [3] turned out to be 9.3.
For `COc1cc(O)c2c(c1)O[C@H](c1ccc(O)cc1)CC2=O` [SAKURANETIN], the pIC50 at Sialidase-2 is 3.05; in test [2] it was less than 3.00. For the same molecule, in test [3], the Ratio IC50 was less than 0.9.
The matching figures for `O=c1cc(-c2ccc(O)cc2)oc2cc(O)c(O)c(O)c12` [SCUTELLAREIN]: 4.26, 4.30 and 1.1.
The like results for `O=c1cc(-c2cc(O)c(O)c(O)c2)oc2cc(O)cc(O)c12` [TRICETIN] were, in that order, 3.89, 4.41 and 3.3.
